p-CIP stab down: p/CIP-EGFP fusion destabilizers, primary screen, fluorescence, F442A cells | 0.01% of 290,000 active | Q05BA5 | AID 1984, 2009 | 16 h | decrease of EGFP signal, % at 10 µM;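 active means EGFP signal decrease of at least 30% at 10 µM or well 3 SD below plate mean, unless failing retest; inactive means the rest, including hits failing retest or dose response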
ABCB6 inh MLPCN: ABCB6 transporter inhibitors, primary screen, K562-ABCB6 cells, flow cytometry, MLPCN library | AID 602162, 2011 | fluorescence ratio to DMSO, % at 10 µM | 0.19% of 360,000 active | K562-ABCB6 porphyrin accumulation, 1 h; active compounds read low | ATP-binding cassette sub-family B member 6 (Homo sapiens), Q9NP58;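 active means fluorescence ratio to DMSO below 75%, the collection mean minus 3 SD; inconclusive means too few cells collected in the well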;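 further: signal is porphyrin accumulated inside mitochondria; lower ratio means ABCB6 inhibition with less porphyrin fluorescence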
Target sequence (Q9NP58 whole entry, looked up): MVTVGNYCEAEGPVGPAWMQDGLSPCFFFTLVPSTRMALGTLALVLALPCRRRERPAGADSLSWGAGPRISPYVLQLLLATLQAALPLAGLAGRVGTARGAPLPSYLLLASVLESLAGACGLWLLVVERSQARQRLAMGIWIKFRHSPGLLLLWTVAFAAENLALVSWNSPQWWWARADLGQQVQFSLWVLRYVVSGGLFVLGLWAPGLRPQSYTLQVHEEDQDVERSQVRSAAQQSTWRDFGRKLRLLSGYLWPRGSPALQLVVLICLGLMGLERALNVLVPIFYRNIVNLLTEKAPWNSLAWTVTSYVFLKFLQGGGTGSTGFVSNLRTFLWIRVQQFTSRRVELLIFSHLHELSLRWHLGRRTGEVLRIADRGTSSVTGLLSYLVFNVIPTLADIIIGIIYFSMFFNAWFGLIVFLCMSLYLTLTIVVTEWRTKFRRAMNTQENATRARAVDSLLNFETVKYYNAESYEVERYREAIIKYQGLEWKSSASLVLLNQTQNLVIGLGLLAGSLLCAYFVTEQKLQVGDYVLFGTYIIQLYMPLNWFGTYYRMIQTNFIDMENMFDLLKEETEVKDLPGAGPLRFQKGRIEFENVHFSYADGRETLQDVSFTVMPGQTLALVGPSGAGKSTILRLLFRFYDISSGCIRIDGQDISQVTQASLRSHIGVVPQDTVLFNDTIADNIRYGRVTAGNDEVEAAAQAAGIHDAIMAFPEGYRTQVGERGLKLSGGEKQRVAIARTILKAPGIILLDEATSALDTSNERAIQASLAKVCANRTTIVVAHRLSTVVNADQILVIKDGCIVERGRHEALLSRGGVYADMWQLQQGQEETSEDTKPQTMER
V-ATPase pHluor: regulators of yeast V-ATPase proton pumping, primary screen, pHLuorin cytosolic pH fluorescence; S. cerevisiae; response, % at 10 µM; 0.37% of 350,000 active; AID 504577, 2011; in the data active means response mostly above about 7.3%, no sharp cut-off; inactive means mostly below about 5.4%; further: actives read high
Cl transport mod: KCC2 cotransporter modulators, thallium flux, primary screen, cell-based, HEK293 KCC2, FluoZin-2 fluorescence, MLSMR. 2.2% of 190,000 active. B-score of Tl+ flux slope (higher = more flux/activation; lower = inhibition) at 10 µM. KCC2 cells, thallium flux FluoZin-2 fluorescence. Solute carrier family 12 member 5 (Homo sapiens), Q9H2X9. AID 1456, 2008;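 active means thallium flux slope and its plate-corrected score both differing from the plate sample mean at a set confidence after two filtering rounds, in either direction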;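 further: slope of fluorescence scaled to starting intensity during 10 to 20 s after thallium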
Dynein transport: inhibitors of GR-EGFP nuclear translocation, primary screen, dynein cargo transport inhibitor project, imaging, high-content, 3617.4 mouse cells | test concentration mostly 20 µM; stimulated with dexamethasone, 1 µM; active compounds read low | z-score, hits read low | 0.47% of 220,000 active;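 active means plate z-score of nuclear minus cytoplasmic receptor signal below a set negative limit, without overly bright fluorescence or cell loss, cut at about -3.5 in these data, passing the limit was not always enough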;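 further: z-score of nuclear minus cytoplasmic ring GR-EGFP intensity difference per well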
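Buffer or medium – tet-free medium with charcoal-stripped serum · Signal – automated 10x imaging of fixed Hoechst-stained cells · Also added – dexamethasone agonist, 1.0 µM final, for 30 min · Incubation – induction 48 h, compound 1 h, agonist 30 min · Read-out – GR-EGFP nuclear translocation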
KCC2 sec1: KCC2 modulators in sodium-free buffer, confirmation, cell-based, HEK293 KCC2, thallium flux, secondary assay; shares compounds with Cl transport mod; FluoZin2 fluorescence; active compounds read high; normalised thallium flux (F/F0 slope) at 10 µM; 15% of 3,700 active;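 active means thallium flux slope above the same plate's solvent-only control mean plus 3 SD; inconclusive means the two replicate wells disagree; inactive means no significant difference from solvent-only control wells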
KCC2 bumet counter: thallium flux persisting under bumetanide in KCC2 cells, confirmation, counter-screen for KCC2 modulator project, cell-based, HEK293 KCC2, FluoZin2, secondary assay 3 | AID 1714, 2009 | HEK293-KCC2 + bumetanide/ouabain; active compounds read high | shares compounds with Cl transport mod | normalized thallium flux at 10 µM | 49% of 3,700 active;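 active means thallium entry rate above the same plate's blocked-transporter control wells by more than 3 SD; inconclusive means the two repeat wells disagree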;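 further: raw slope of fluorescence over initial fluorescence between 10 and 20 s after thallium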
KCC2 sec2: KCC2 modulators without ouabain present, confirmation, cell-based, HEK293 KCC2, thallium flux, FluoZin2, secondary assay 2. shares compounds with Cl transport mod. thallium flux FluoZin2 fluorescence; actives lie on both sides; F/F0 rise rate, 10–20 s post-thallium. normalized thallium flux at 10 µM. 23% of 3,700 active. AID 1715, 2009;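 active means thallium flux slope more than 3 SD above or below the plate's solvent-only control mean, mostly below; inconclusive means the two repeat wells disagreed; inactive means no significant shift from solvent-only controls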
HEK counter1: thallium flux modulation in parental HEK cells, confirmation, counter-screen for KCC2 modulator project, cell-based, counterscreen 1. thallium flux rate (normalised fluorescence) at 10 µM. shares compounds with Cl transport mod. HEK293 parental cells, thallium flux FluoZin2, ouabain; baseline-ratio fluorescence slope, 10–20 s after thallium. 46% of 3,700 active. AID 1716, 2009;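 active means thallium flux rate significantly above the same plate's solvent-only control wells, beyond their mean plus 3 SD; inconclusive means the two replicate wells gave conflicting results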
KCC2 retest ouab: KCC2 inhibitors and activators, ouabain retest, confirmation, HEK-KCC2 cells | raw Tl+ flux slope (below DMSO = inhibition, above = activation) at 10 µM | shares compounds with Cl transport mod | HEK293-KCC2, thallium flux FluoZin2 fluorescence; bidirectional: low = inhibitor, high = activator | AID 1717, 2009 | 48% of 3,700 active;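 active means thallium flux slope beyond 3 SD from same-plate DMSO control mean in most replicates, usually higher, sometimes lower; inconclusive means repeat tests gave conflicting results; inactive means no significant difference from controls in most replicates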;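 further: slope of initial-normalized fluorescence between seconds 10 and 20 after thallium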
HEK counter2: native HEK Tl+ uptake effects, second counter-screen – HEK cells, counterscreen 2, counter-screen for KCC2 modulator project, confirmation; shares compounds with Cl transport mod; HEK293 parental, thallium flux FluoZin-2 fluorescence slope; thallium flux slope at 10 µM; 33% of 3,700 active;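 active means thallium flux slope above the same plate's solvent-control mean plus 3 SD in both duplicate wells; inconclusive means duplicate wells that disagreed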;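 further: run without ouabain in cells lacking the KCC2 cotransporter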
Hits are given with their value; n = inactive; u = inconclusive; x = no result shown. Many of the other results were omitted from the sample, so hits are more common in it than they were.

SMILES	p-CIP stab down	ABCB6 inh MLPCN	V-ATPase pHluor	Cl transport mod	Dynein transport	KCC2 sec1	KCC2 bumet counter	KCC2 sec2	HEK counter1	KCC2 retest ouab	HEK counter2
O=C(Nc1ccc2nc3n(c(=O)c2c1)CCCC3)c1cc([N+](=O)[O-])ccc1F	n	n	n	-3.05	n	n	n	n	u	n	n
CCOc1cccc(C(=O)N(Cc2cccc(F)c2)C2CCS(=O)(=O)C2)c1 (stereo not given)	n	n	n	x	x	x	x	x	x	x	x
CCNC(=O)NC(=O)COC(=O)CCCSc1nc2ccccc2[nH]1	n	n	n	n	n	x	x	x	x	x	x
O=C(N/N=C/c1ccc(-c2ccccc2)o1)c1ccccc1O	n	n	n	79.6	n	0.025	0.0917	n	0.035	0.0522	0.0135
COc1ccc(CN2CCN(CCCCOc3ccc(Cl)cc3)CC2)c(OC)c1OC	n	n	n	n	n	x	x	x	x	x	x
CCOC(=O)NC(=S)Nc1ccc(C(C)(C)C)cc1Br	n	n	n	49	n	n	0.046	0.042	0.046	0.052	0.022
CCCCC[C@@H](C)N1C[C@H](COCc2ccccc2)Oc2cc(N3CC[C@H](N(C)C)C3)ccc2S1(=O)=O	x	n	x	x	x	x	x	x	x	x	x
CCSc1nc2ccccc2n1C(=O)/C=C/c1ccc(OC)c(OC)c1	n	n	n	n	n	x	x	x	x	x	x
COCCNc1nc2nonc2nc1N(C)Cc1cccc2cnccc12	n	n	n	-3.14	n	n	n	n	n	u	n
Fc1cccc(Cl)c1CSc1nnc(CNc2ccccc2)o1	n	n	n	-3.5	n	n	n	n	0.0058	0.014	u
CCOC(=O)C1=C(CC)Nc2ccccc2N/C1=N\S(=O)(=O)c1ccc2ccccc2c1	n	n	n	n	n	x	x	x	x	x	x
Cn1c(SCC(=O)NCCN2C(=O)CSC2=O)nc2ccccc2c1=O	n	n	n	6.37	n	n	0.0126	u	0.0122	n	0.0165
CC1Cc2ccccc2N1C(=O)CSc1nnc2n1C(C)(C)Cc1ccccc1-2 (stereo not given)	n	n	n	-5.57	n	n	u	0.0237	n	u	n
CCOC(=O)c1sc(-c2ccc(C)cc2)c(C#N)c1C	n	n	n	5.3	n	n	n	n	n	n	n
Cc1ccc(/C=N/NC(=O)c2ccc(Br)o2)s1	n	n	n	5.31	n	n	0.00924	n	u	n	n
CCN1CCCC1CNC(=O)c1cc(N)ccc1OC (stereo not given)	x	n	n	x	x	x	x	x	x	x	x
N#CC1=C(N)Nc2ncnn2C1c1ccc(F)cc1 (stereo not given)	n	n	n	n	n	x	x	x	x	x	x
COCCn1c(N2CCN(c3ccc(OC)cc3)CC2)nc2c1c(=O)n(C)c(=O)n2C	n	n	n	x	n	n	n	n	n	n	n
COc1ccc(CCN2C(=O)CCC2(C)c2nnnn2-c2c(C)cccc2C)cc1OC (stereo not given)	x	n	x	x	x	x	x	x	x	x	x
Cc1cccc(NC(=S)NNC(=O)c2ccccc2OC(F)F)c1	n	n	n	13.3	n	n	0.0265	n	0.0117	u	0.0111
COc1ccccc1N1CCN(C(=O)CSc2ncccc2-c2nc3ccccc3[nH]2)CC1	n	n	n	x	n	x	x	x	x	x	x
CCOC(=O)NC(=S)Nc1ccc(OC)cc1	n	n	n	15	n	n	0.021	n	0.016	u	0.017
CCC(=NNC(=O)c1ccc2c(c1)nc(C)n2CC)c1cc(F)ccc1O	x	n	n	x	x	x	x	x	x	x	x
Cc1cc([N+](=O)[O-])ccc1NCc1ccccc1	n	n	n	-3.1	n	n	n	0.023	n	0.017	n
CC1(C)CC(=O)c2c(-c3cccnc3)n[nH]c2C1	n	n	n	x	n	n	n	n	n	n	n
SMILES	p-CIP stab down	ABCB6 inh MLPCN	V-ATPase pHluor	Cl transport mod	Dynein transport	KCC2 sec1	KCC2 bumet counter	KCC2 sec2	HEK counter1	KCC2 retest ouab	HEK counter2
COc1ccc(N2C(=O)CC(Sc3nc(C)cc(C)c3C#N)C2=O)cc1 (stereo not given)	n	n	n	x	n	x	x	x	x	x	x
Cc1nn(-c2ccccc2)c2nc(C(Cl)(Cl)Cl)[nH]c(=O)c12	n	n	n	91	n	n	0.071	u	0.064	0.065	0.05
CCOC(=O)Cc1ccc(NC(=O)c2cccc([N+](=O)[O-])c2)cc1	n	n	n	n	n	x	x	x	x	x	x
COc1ccc(NC(=O)CCNS(=O)(=O)c2cc(Br)cnc2N)cc1OC	n	n	n	x	x	x	x	x	x	x	x
O=C(NCc1ccco1)c1cccc2c1C(=O)c1ccc(/C=C/c3ccccc3)cc1S2(=O)=O	x	n	n	x	x	x	x	x	x	x	x
CCN(CC(=O)NC1CCS(=O)(=O)C1)C(=O)c1cc(OC)c(OC)c(OC)c1 (stereo not given)	x	n	n	x	x	x	x	x	x	x	x
Cc1ccc(C(=O)CC2(O)C(=O)N(C)c3ccc(Br)cc32)c(C)c1 (stereo not given)	n	n	n	-3.63	n	n	u	n	0.00897	n	n
O=C(N/N=C/c1ccc(OCc2ccccc2)cc1)c1cc[n+](Cc2ccccc2)cc1	n	n	n	-3.45	n	n	u	0.0241	n	u	n
Cc1ccc(O)c(C(=O)CC(=O)c2ccccc2Cl)c1	n	n	n	x	n	u	0.0644	n	0.0383	0.055	0.0123
O=C(Nc1cccc2ccccc12)N1CCN(c2ncccn2)CC1	n	n	n	-4.06	n	n	u	n	n	n	n
CCOC(=O)C(=O)N(C)c1c(CC)nc2c(OCc3ccccc3OC)cccn12	x	n	x	x	x	x	x	x	x	x	x

Screens deposited in PubChem by several laboratories.
